Active and inactive are the calls of the source. No cut-off for these calls is given here.
Key:
Tubulin (Bos taurus) [1] = molecular target: T1, Tubulin (Bos taurus) (UniProt Q6B856+Q862L2+Q862F3); experiment: (§1) Binding affinity to bovine brain tubulin assessed as reduction in tubulin intrinsic tryptophan fluorescence intensity incubated for 45 mins by spectrophotometry based fluorescence titration assay
Method in brief: (§2)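 Tubulin binding measured as quenching of intrinsic tryptophan fluorescence across increasing compound concentrations. KD derived from double reciprocal plots. Mean ± S.D. of three independent experiments, each performed in triplicate.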

Tubulin = Tubulin (Bos taurus, UniProt Q6B856+Q862L2+Q862F3); experiment: as §1; method in brief: as §2
Tubulin (Bos taurus) [2] = molecular target: T1, Tubulin (Bos taurus); experiment: Inhibition of bovine brain tubulin polymerization incubated for 10 to 30 mins by spectrophotometry based light scattering assay
Method in brief: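 Polymerisation of 12 µM tubulin followed by turbidity (light scattering) at 350 nm. Compound range 0–25 µM, over 30 min. Reported as relative absorbance.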

[3] = Cytotoxicity activity against human PC3 cells after 48 hrs by MTT assay; assay type: functional, cell-based; conditions: PC-3, 48 h
Method in brief: (§3)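 Cells exposed for 48 h to increasing gradient concentrations. Proliferation read by MTT assay as percentage cell survival. IC50 is the drug concentration giving 50% inhibition of proliferation.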

MDA-MB-231 [4] = experiment: Cytotoxicity activity against human MDA-MB-231 cells after 48 hrs by MTT assay; assay type: functional, cell-based; conditions: MDA-MB-231, 48 h; method in brief: as §3
MDA-MB-231 [5] = experiment: Induction of cell cycle arrest in human MDA-MB-231 cells assessed as accumulation at G2/M phase at 25 uM after 12 to 48 hrs by propidium iodide staining based FACS method; assay type: functional
Method in brief: (§4)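 MDA-MB-231 cells treated for 0–48 h, with samples at several time points. Concentration was 10 µM for some analogs and 25 µM for others. DNA stained with propidium iodide and analysed by flow cytometry. 2N DNA scored as G1, 4N as G2/M, below 2N as sub-G1 (apoptotic index).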

MDA-MB-231 [6] = experiment: Induction of apoptosis in human MDA-MB-231 cells assessed as accumulation at subG1 phase at 25 uM after 12 to 48 hrs by propidium iodide staining based FACS method; assay type: functional, cell-based; method in brief: as §4
MDA-MB-231 [7] = experiment: Induction of apoptosis in human MDA-MB-231 cells assessed as reduction in survivin protein expression at 25 uM after 24 hrs by immunoblot method; assay type: functional, cell-based
Method in brief: (§5)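 Lysates from treated and control cells run on immunoblots. Probed for survivin and cleaved PARP, with β-actin as loading control.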

MDA-MB-231 [8] = experiment: Induction of apoptosis in human MDA-MB-231 cells assessed as increase in cleaved PARP protein level at 25 uM after 24 hrs by immunoblot method; assay type: functional, cell-based; method in brief: as §5
MDA-MB-231 [9] = experiment: Induction of apoptosis in human MDA-MB-231 cells assessed as increase in caspase-3/7 activity by measuring Z-DEVD-aminoluciferin cleavage at 25 uM after 24 hrs by luminescence plate reader based method; assay type: functional, cell-based
Method in brief: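 Lysates from treated and control cells assayed for caspase-3/7 activity. Read-out was luminescence from cleavage of Z-DEVD-aminoluciferin, expressed relative to control.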

MDA-MB-231 [10] = experiment: Induction of cell death in human MDA-MB-231 cells at 25 uM after 48 hrs by propidium iodide staining based FACS method; assay type: functional; method in brief: as §4
MDA-MB-231 [11] = experiment: Induction of cell cycle arrest in human MDA-MB-231 cells assessed as accumulation at G2/M phase at 10 uM after 12 to 48 hrs by propidium iodide staining based FACS method; assay type: functional
Method in brief: (§6)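 MDA-MB-231 cells treated for 0–48 h (compounds at 10 µM or 25 µM depending on analog); DNA stained with propidium iodide and cell cycle profiles read by flow cytometry; G2/M (4N DNA) and sub-G1 (apoptotic index) populations quantified at each time point.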

MDA-MB-231 [12] = experiment: Induction of apoptosis in human MDA-MB-231 cells assessed as accumulation at subG1 phase at 10 uM after 12 to 48 hrs by propidium iodide staining based FACS method; assay type: functional, cell-based; method in brief: as §6
MDA-MB-231 [13] = experiment: Induction of apoptosis in human MDA-MB-231 cells assessed as reduction in survivin protein expression at 10 uM after 24 hrs by immunoblot method; assay type: functional, cell-based
Method in brief: (§7)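 Protein lysates from treated and control MDA-MB-231 cells analysed by immunoblot, probed for survivin and cleaved PARP, with β-actin as loading control.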

MDA-MB-231 [14] = experiment: Induction of apoptosis in human MDA-MB-231 cells assessed as increase in cleaved PARP protein level at 10 uM after 24 hrs by immunoblot method; assay type: functional, cell-based; method in brief: as §7
MDA-MB-231 [15] = experiment: Induction of apoptosis in human MDA-MB-231 cells assessed as increase in caspase-3/7 activity by measuring Z-DEVD-aminoluciferin cleavage at 10 uM after 24 hrs by luminescence plate reader based method; assay type: functional, cell-based
Method in brief: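 Lysates from treated and control MDA-MB-231 cells assayed for caspase-3/7 activity by luminescence from cleavage of Z-DEVD-aminoluciferin substrate; activity expressed relative to untreated control.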

MDA-MB-231 [16] = experiment: Induction of cell death in human MDA-MB-231 cells at 10 uM after 48 hrs by propidium iodide staining based FACS method; assay type: functional; method in brief: as §4
Tubulin (Bos taurus) [17] = molecular target: T1, Tubulin (Bos taurus); experiment: Inhibition of bovine brain tubulin polymerization at 25 uM incubated for 10 to 30 mins by spectrophotometry based light scattering assay
Method in brief: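 Assembly of 12 µM tubulin followed by turbidity (light scattering) at 350 nm over 30 min with compound at 0–25 µM; relative absorbance compared with control.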

Row | inhibition (Tubulin (Bos taurus) [17]) | SMILES | Activity (Tubulin (Bos taurus) [1]) | Kd (Tubulin) | inhibition (Tubulin (Bos taurus) [2]) | IC50 [3] | IC50 (MDA-MB-231 [4]) | Activity (MDA-MB-231 [5]) | Activity (MDA-MB-231 [6]) | Activity (MDA-MB-231 [7]) | Activity (MDA-MB-231 [8]) | Activity (MDA-MB-231 [9]) | Activity (MDA-MB-231 [10]) | Activity (MDA-MB-231 [11]) | Activity (MDA-MB-231 [12]) | Activity (MDA-MB-231 [13]) | Activity (MDA-MB-231 [14]) | Activity (MDA-MB-231 [15]) | Activity (MDA-MB-231 [16])
1 | – | COc1ccc2c(c1OC(=O)NCc1ccccc1)C(=O)O[C@@H]2[C@H]1c2c(c(Br)c3c(c2OC)OCO3)CCN1C | Dose-dependent effect | 21 µM | Dose-dependent effect | 49.4 µM | 20 µM | 15% | Active | Active | Active | Active | 80% | – | – | – | – | – | –
2 | – | COc1ccc2c(c1OC(C)=O)C(=O)O[C@@H]2[C@H]1c2c(c(Br)c3c(c2OC)OCO3)CCN1C | Dose-dependent effect | 44 µM | Dose-dependent effect | 48.9 µM | 2.5 µM | – | – | – | – | – | – | 15% | Active | inactive | Active | Active | 80%
3 | – | CCNC(=O)Oc1c(OC)ccc2c1C(=O)O[C@@H]2[C@H]1c2c(c(Br)c3c(c2OC)OCO3)CCN1C | Dose-dependent effect | 26 µM | Dose-dependent effect | 22 µM | 3.9 µM | 15% | Active | Active | Active | Active | 80% | – | – | – | – | – | –
4 | Active | COc1ccc2c(c1O)C(=O)O[C@@H]2[C@H]1c2c(c(Br)c3c(c2OC)OCO3)CCN1C | Dose-dependent effect | 55 µM | Dose-dependent effect | 5.6 µM | 2.2 µM | – | – | – | – | – | – | 15% | Active | inactive | Active | Active | –
